“And” between values parts separate entries of the source, which are not always exact repeats. Equal values may be shown once.
Key:
[1] = test system: Canis familiaris; assay: Conduction time was determined by intraduodenal administration of two dosages of 10 mg/kg of compound in anesthetized dogs. Value was reported for experiment 1; type: functional, Canis lupus familiaris
Procedure, shortened: (§1)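 Anesthetized dogs given the compound intraduodenally, generally as two doses with the second a cumulative total (low/high). FRP and CT measured at 15, 30 and 45 min after dosing. HR and BP taken during nonpacing intervals. Values are percent change from control per animal. Activity criterion is FRP or CT prolonged ≥12%. Vehicle: 5% dextrose in water/tragacanth.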

[2] = test system: Canis familiaris; assay: Heart rate was determined by intraduodenal administration of two dosages of 3 mg/kg of (high dose) compound in anesthetized dogs. Value was reported for experiment 3; type: functional, Canis lupus familiaris; procedure, shortened: as §1
[3] = test system: Canis familiaris; assay: Left ventricular refractory period was determined by intraduodenal administration of two dosages of 3 mg/kg of (low dose) compound in anesthetized dogs. Value was reported for experiment 1; type: functional, Canis lupus familiaris, Cardiac ventricle
Procedure, shortened: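 Anesthetized dogs received two intraduodenal doses, the second cumulative (low dose/high dose). Left ventricular FRP and CT were measured 15, 30 and 45 min after dosing. Heart rate and mean blood pressure were taken during nonpacing intervals. Values are percent change from control. The vehicle was 5% dextrose in water/tragacanth. Activity was defined as ≥12% prolongation of FRP or CT.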

[4] = test system: Canis familiaris; assay: Mean arterial blood pressure was determined by intraduodenal administration of two dosages of 3 mg/kg of (high dose) compound in anesthetized dogs. Value was reported for experiment 3; type: functional, Canis lupus familiaris
Procedure, shortened: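 Anesthetized dogs, usually given two intraduodenal doses, with the second dose cumulative (low/high). Left ventricular FRP and CT were determined at 15, 30 and 45 min after dosing. HR and BP were measured during nonpacing intervals. Values are % change from control at low/high dose, for individual animals. The vehicle-stability set used 5% dextrose in water/tragacanth (n = 8).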

[5] = species on record: Canis familiaris; assay: In vitro electrophysiological evaluation in canine cardiac Purkinje fibres reported as maximum percent change Vmax concentration range of 1-100 uM; type: functional; conditions: Canis lupus familiaris; Purkinje fiber
Procedure, shortened: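 Canine cardiac Purkinje fibers, intracellular recording, paced at a basic cycle length of 1 s. APD95 and Vmax are recorded together across cumulative concentrations. Compound is a 10 mM aqueous stock diluted into Tyrode's solution. Each fiber is used once as its own control. Readouts are percent change from control at 10 μM, and the maximum change with the concentration where it occurred.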

[6] = species on record: Canis familiaris; assay: In vitro electrophysiological evaluation in canine cardiac ventricular muscle reported as % change for the functional refractory period (FRP) concentration range of 0.1-100 uM; design: species or system Canis lupus familiaris, Muscle tissue
Procedure, shortened: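 Canine right ventricular/papillary muscle strips in oxygenated Tyrode's, extracellular extra-stimulus conduction-interval method. FRP and CT are read from conduction-interval curves before and during rising concentrations. Compound is a 10 mM aqueous stock diluted into Tyrode's. Each strip is used once as its own control. Readouts are percent change from control at 10 μM, plus the maximum change with its concentration.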

With `CCCCCCC[N+](CC)(CC)CCCCc1ccc(Cl)cc1.O=P([O-])(O)O` [CLOFILIUM PHOSPHATE] the CT [1] was -7%, the HR [2] was -7% and the “LV FRP” value [3] was 10%. For the same compound, the Mean blood pressure [4] was 0%, the Vmax [5] was -69% and -65% and the “FRP at 10microM” value [6] was -3%.

Source: ChEMBL document CHEMBL1123566, “Synthesis and cardiac electrophysiological activity of 2- and 3-[(substituted phenyl)alkyl]quinuclidines. Structure-activity relationships” (1987)
